Test results as given in ChEMBL document CHEMBL4130528, “Serotonin Analogues as Inhibitors of Breast Cancer Cell Growth” (ACS Med Chem Lett, 2017).

What was measured:
MDA-MB-231 = experiment: Cytotoxicity against human MDA-MB-231 cells assessed as reduction in cell viability by cell titer 96 aqueous one solution based assay; type: functional
Summary of the method: (§1)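 MDA-MB-231 and MCF-7 breast cancer cells were treated with increasing concentrations of compound. Viability was read by MTS assay, and IC50 values were derived from the concentration–response data.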

MCF7 = experiment: Cytotoxicity against human MCF7 cells assessed as reduction in cell viability by cell titer 96 aqueous one solution based assay; type: functional; summary of the method: as §1

SMILES | IC50 (MDA-MB-231) | IC50 (MCF7)
N#CCCCCCCOc1ccc2[nH]cc(CCN)c2c1 | > 50 µM | > 50 µM
CCCCCCCCCOc1cccc2c(CCN)c[nH]c12 | 8 µM | 15 µM
CCCCCCCCCCCCCCCCOc1ccc2[nH]cc(CCN)c2c1 | 7.5 µM | 13 µM
NCCc1c[nH]c2ccc(OCc3cccc(COc4ccc5[nH]cc(CCN)c5c4)c3)cc12 | 18 µM | 22 µM
CCCCCCCCCOc1ccc2[nH]cc(CCN)c2c1 | 4.7 µM | 8.8 µM
CCCCOc1ccc2[nH]cc(CCN)c2c1 | 48 µM | 45 µM
CCCCCCCCCCCCOc1cccc2[nH]cc(CCN)c12 | 4.1 µM | 5 µM
CCCCCCCCCCCOc1ccc2[nH]cc(CCN)c2c1 | 4.4 µM | 6.1 µM
CCCCCCCCCCCCOc1cccc2c(CCN)c[nH]c12 | 4.6 µM | 8.6 µM
